Results from ChEMBL document CHEMBL1127847, “Cyclic GMP phosphodiesterase inhibitors. 2. Requirement of 6-substitution of quinazoline derivatives for potent and selective inhibitory activity” (J Med Chem, 1994).

Key:
Sus scrofa = species on record: Sus scrofa; experiment: Relaxant effect on PGF2-alpha precontracted porcine coronary arteries; format: functional, organism-based
In short: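 Porcine coronary strips held at 1 g resting tension. Endothelium confirmed by 7 × 10^-9 M bradykinin relaxation after 50 mM KCl. Contraction with PGF2α (final 10^-5 M); at plateau, cumulative concentration-relaxation curves built. Relaxation expressed as % of PGF2α contraction. EC50 from the log cumulative plot, mean ± SEM (n given).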

[1] = molecular target: cGMP-dependent 3',5'-cyclic phosphodiesterase (Homo sapiens, UniProt O00408); experiment: Inhibition of cGMP stimulated-PDE 2 from porcine aorta; parameters: species or system Sus scrofa; conditions: target entry is the homologue from another species
cGMP-dependent 3',5'-cyclic phosphodiesterase, sequence (O00408 whole entry): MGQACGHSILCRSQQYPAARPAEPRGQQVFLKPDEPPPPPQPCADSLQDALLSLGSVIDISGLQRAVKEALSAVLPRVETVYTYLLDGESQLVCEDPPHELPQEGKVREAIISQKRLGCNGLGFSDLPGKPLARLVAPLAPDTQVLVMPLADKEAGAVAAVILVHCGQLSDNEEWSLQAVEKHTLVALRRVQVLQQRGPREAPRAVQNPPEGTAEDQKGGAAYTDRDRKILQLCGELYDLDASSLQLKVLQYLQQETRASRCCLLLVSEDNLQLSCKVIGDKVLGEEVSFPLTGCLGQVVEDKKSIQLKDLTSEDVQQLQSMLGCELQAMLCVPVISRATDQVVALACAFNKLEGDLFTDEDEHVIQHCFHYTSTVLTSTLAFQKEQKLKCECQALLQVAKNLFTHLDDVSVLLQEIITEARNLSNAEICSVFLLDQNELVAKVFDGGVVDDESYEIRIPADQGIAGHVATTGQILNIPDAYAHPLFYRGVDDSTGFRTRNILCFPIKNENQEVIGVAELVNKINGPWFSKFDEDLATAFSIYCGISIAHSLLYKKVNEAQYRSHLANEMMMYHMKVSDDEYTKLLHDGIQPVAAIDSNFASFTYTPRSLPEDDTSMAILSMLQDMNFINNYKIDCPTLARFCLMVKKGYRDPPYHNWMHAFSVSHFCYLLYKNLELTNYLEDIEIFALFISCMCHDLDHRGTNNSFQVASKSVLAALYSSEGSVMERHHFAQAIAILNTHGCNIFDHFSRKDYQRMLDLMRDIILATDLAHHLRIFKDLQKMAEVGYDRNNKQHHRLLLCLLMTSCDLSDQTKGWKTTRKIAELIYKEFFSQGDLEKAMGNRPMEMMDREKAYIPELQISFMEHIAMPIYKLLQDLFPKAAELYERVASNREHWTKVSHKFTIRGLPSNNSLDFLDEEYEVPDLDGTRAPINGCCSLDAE
In short: (§1)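 Porcine aorta PDE isozyme, two-step radioisotopic assay with 1 µM [3H]substrate: cGMP for type I, cAMP for types II, III and IV. Compounds dissolved in DMSO, diluted in assay buffer over 10^-8 to 10^-4 M, final DMSO under 0.4% (v/v). IC50 taken from the log concentration-inhibition plot (at least three points), mean ± SEM of at least three experiments.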

Phosphodiesterase 4A = molecular target: T1, Phosphodiesterase 4A (Sus scrofa, UniProt O77823); experiment: Inhibition of cAMP specific-PDE 4 from porcine aorta; in short: as §1
T1 sequence (O77823 whole entry): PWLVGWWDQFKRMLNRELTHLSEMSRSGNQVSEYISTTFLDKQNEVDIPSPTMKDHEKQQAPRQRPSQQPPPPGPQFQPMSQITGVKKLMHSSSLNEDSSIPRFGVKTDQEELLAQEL

Phosphodiesterase 3A = molecular target: T2, Phosphodiesterase 3A (Sus scrofa, UniProt Q9XSW7); experiment: Inhibition of cGMP-inhibited PDE 3 from porcine aorta; in short: as §1
T2 sequence (Q9XSW7 whole entry): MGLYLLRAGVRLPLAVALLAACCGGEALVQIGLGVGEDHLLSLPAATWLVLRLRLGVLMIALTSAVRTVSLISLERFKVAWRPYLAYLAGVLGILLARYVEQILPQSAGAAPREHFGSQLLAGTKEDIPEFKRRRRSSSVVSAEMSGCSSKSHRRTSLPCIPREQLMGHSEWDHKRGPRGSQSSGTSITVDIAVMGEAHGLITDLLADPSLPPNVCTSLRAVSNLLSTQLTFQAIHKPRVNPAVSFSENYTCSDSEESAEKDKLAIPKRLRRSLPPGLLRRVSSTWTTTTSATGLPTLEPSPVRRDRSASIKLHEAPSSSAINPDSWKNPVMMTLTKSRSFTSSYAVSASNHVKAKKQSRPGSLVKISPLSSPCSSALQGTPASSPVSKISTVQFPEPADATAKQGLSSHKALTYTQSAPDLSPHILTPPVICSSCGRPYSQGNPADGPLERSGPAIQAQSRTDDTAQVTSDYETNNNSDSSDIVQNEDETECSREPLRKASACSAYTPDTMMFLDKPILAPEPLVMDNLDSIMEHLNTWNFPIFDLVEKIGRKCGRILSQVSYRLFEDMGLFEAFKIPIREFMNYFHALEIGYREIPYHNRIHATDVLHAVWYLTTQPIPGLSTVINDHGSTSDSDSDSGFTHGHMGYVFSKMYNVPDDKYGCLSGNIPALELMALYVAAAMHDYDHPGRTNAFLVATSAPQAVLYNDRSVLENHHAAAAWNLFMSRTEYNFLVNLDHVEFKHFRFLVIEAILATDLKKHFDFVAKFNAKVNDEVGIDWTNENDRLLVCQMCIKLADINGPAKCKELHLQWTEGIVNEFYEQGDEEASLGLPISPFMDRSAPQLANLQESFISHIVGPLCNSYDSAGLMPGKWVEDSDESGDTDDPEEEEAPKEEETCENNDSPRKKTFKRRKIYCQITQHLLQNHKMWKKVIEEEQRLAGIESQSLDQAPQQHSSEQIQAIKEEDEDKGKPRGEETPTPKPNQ

Phosphodiesterase 1 = Phosphodiesterase 1 (Homo sapiens, UniProt P54750+Q01064+Q14123); experiment: Inhibition of Ca++ calmodulin dependent-PDE 1 from porcine aorta; format: protein assay, Sus scrofa; conditions: target entry is the homologue from another species; in short: as §1

| Structure (SMILES) | EC50 (Sus scrofa) [µM] | IC50 [1] [µM] | IC50 (Phosphodiesterase 4A) [µM] | IC50 (Phosphodiesterase 3A) [µM] | IC50 (Phosphodiesterase 1) [µM] |
| --- | --- | --- | --- | --- | --- |
| N#Cc1ccc2ncnc(NCc3ccc4c(c3)OCO4)c2c1 | 0.3 | > 100 | > 100 | > 100 | > 100 |
| COc1ccc2ncnc(NCc3ccc4c(c3)OCO4)c2c1 | 1.19 | > 100 | > 100 | – | > 100 |
| COc1cc2c(NCc3ccc4c(c3)OCO4)ncnc2c(OC)c1OC | 2.13 | – | – | – | – |
| Clc1ccc2ncnc(NCc3ccc4c(c3)OCO4)c2c1 | 0.19 | > 100 | > 100 | > 100 | > 100 |
| Cc1ccc2ncnc(NCc3ccc4c(c3)OCO4)c2c1 | 1.56 | > 100 | > 100 | > 100 | > 100 |
| CSc1ccc2ncnc(NCc3ccc4c(c3)OCO4)c2c1 | 0.12 | > 100 | > 100 | > 100 | > 100 |
